Test results: ChEMBL document CHEMBL1146554, “Antioxidative meroterpenoids from the brown alga Cystoseira crinita” (J Nat Prod, 2003)
≈ marks a conversion by molar mass, not a printed value. Calls of active or inactive are those of the source. The rule behind the calls is not given here.

Tests used:
[1] = test system: Radical scavenging activity; assay: Antioxidant activity assessed as DPPH radical scavenging activity at 12 uM after 30 mins; type: functional
Procedure, shortened: (§1)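 Samples in EtOH (100 µL) mixed with 25 µL of 1 mM DPPH in EtOH plus 75 µL EtOH, then shaken briefly. Kept 30 min at room temperature in the dark. Absorbance read at 517 nm. % scavenging calculated against control, with blank and sample-blank corrections.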

[2] = Cytotoxicity against human HM02 cells; type: functional
Procedure, shortened: (§2)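 Cytotoxicity tested on HM02 gastric adenocarcinoma, HepG2 hepatocellular carcinoma and MCF7 breast adenocarcinoma lines following NCI standards.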

[3] = Antioxidant activity assessed as inhibition of FeSO4-induced lipid peroxidation at 33 uM by TBARS assay; type: functional
Procedure, shortened: (§3)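 Linolenic acid methyl ester oxidized under FeSO4 catalysis in 50 mM phosphate buffer pH 7.2 at 50 °C. BHT in ethanol added to stop further oxidation. TBARS developed with trichloroacetic and thiobarbituric acid, 60 °C for 30 min. Read A532 minus A600 background. % inhibition calculated versus uninhibited control, with blank and sample-blank corrections.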

[4] = test system: Radical scavenging activity; assay: Antioxidant activity assessed as DPPH radical scavenging activity at 58 uM after 30 mins; type: functional; procedure, shortened: as §1
[5] = test system: Radical scavenging activity; assay: Antioxidant activity assessed as DPPH radical scavenging activity at 6 uM after 30 mins; type: functional; procedure, shortened: as §1
[6] = Antioxidant activity assessed as inhibition of FeSO4-induced lipid peroxidation at 16 uM by TBARS assay; type: functional; procedure, shortened: as §3
[7] = Superoxide radical scavenging activity assessed as trolox equivalents by photochemiluminescence assay
Procedure, shortened: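 Photochemiluminescence with luminol acting as photosensitizer and detection reagent, generating superoxide. Mix of 2.29 mL reagent 1 (solvent/diluent), 200 µL buffer reagent, 25 µL photosensitizer and 10 µL sample in ethanol or Trolox standard in water. Antioxidant capacity taken from the integral under the curve and expressed as Trolox equivalents.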

[8] = test system: Aspergillus pseudoglaucus; assay: Antimicrobial activity against Eurotium repens at 50 ug/disk by agar diffusion assay; type: functional, organism-based
Procedure, shortened: (§4)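 Agar diffusion assay with discs loaded at 50 µg/disk, run against the bacteria, fungi and the green microalga Chlorella fusca.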

Escherichia coli = assay: Antimicrobial activity against Escherichia coli at 50 ug/disk by agar diffusion assay; type: functional, organism-based; procedure, shortened: as §4
MCF7 = assay: Cytotoxicity against human MCF7 cells; type: functional; procedure, shortened: as §2
Priestia megaterium = assay: Antimicrobial activity against Bacillus megaterium at 50 ug/disk by agar diffusion assay; type: functional, organism-based; procedure, shortened: as §4
[9] = test system: Radical scavenging activity; assay: Antioxidant activity assessed as DPPH radical scavenging activity at 230 uM after 30 mins; type: functional; procedure, shortened: as §1
[Chlorella] fusca = Antimicrobial activity against 'Chlorella' fusca at 50 ug/disk by agar diffusion assay; type: functional, organism-based; conditions: Scenedesmus fuscus; procedure, shortened: as §4
[10] = Antioxidant activity assessed as inhibition of FeSO4-induced lipid peroxidation at 164 uM by TBARS assay; type: functional; procedure, shortened: as §3
HepG2 [11] = assay: Cytotoxicity against human HepG2 cells; type: functional; procedure, shortened: as §2
Mycotypha microspora = assay: Antimicrobial activity against Mycotypha microspora at 50 ug/disk by agar diffusion assay; type: functional, organism-based; procedure, shortened: as §4
[12] = test system: Radical scavenging activity; assay: Antioxidant activity assessed as DPPH radical scavenging activity at 115 uM after 30 mins; type: functional; procedure, shortened: as §1
[13] = Antioxidant activity assessed as inhibition of FeSO4-induced lipid peroxidation at 8 uM by TBARS assay; type: functional; procedure, shortened: as §3
[14] = ABTS radical scavenging activity assessed as trolox equivalents by TEAC assay; type: physicochemical
Procedure, shortened: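 ABTS radical cation made by passing ABTS in PBS through manganese dioxide, then filtered (0.2 µm). Diluted in 5 mM PBS pH 7.4 to A734 0.700 and preincubated 2 h at room temperature. 1 mL radical mixed with 200 µL ethanolic sample, vortexed 30 s, centrifuged. A734 of lower phase read exactly 2 min after mixing. PBS and ethanol blanks included. Trolox standards used; value is mM Trolox equivalent to 1.0 mM compound.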

Microbotryum violaceum = assay: Antimicrobial activity against Microbotryum violaceum at 50 ug/disk by agar diffusion assay; type: functional, organism-based; procedure, shortened: as §4
[15] = Antioxidant activity assessed as inhibition of FeSO4-induced lipid peroxidation at 82 uM by TBARS assay; type: functional; procedure, shortened: as §3
[16] = test system: Radical scavenging activity; assay: Antioxidant activity assessed as DPPH radical scavenging activity at 23 uM after 30 mins; type: functional; procedure, shortened: as §1
[17] = biological target: Human immunodeficiency virus type 1 reverse transcriptase (Human immunodeficiency virus 1) (UniProt Q72547); assay: Inhibition of HIV1 reverse transcriptase at 66 ug/ml by ELISA
Procedure, shortened: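 HIV-1 RT activity inhibition measured by ELISA with the test compound at 66 µg/mL.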

HepG2 [18] = assay: Cytotoxicity against human HepG2 cells at 10 ug/ml; type: functional; conditions: read-out: GI

SMILES	Activity [1]	GI50 [2]	LC50 [2]	TGI [2]	inhibition [3]	Activity [4]	Activity [5]	inhibition [6]	Activity [7]	Activity [8]	Activity (Escherichia coli)	GI50 (MCF7)	LC50 (MCF7)	TGI (MCF7)	Activity (Priestia megaterium)	Activity [9]	Activity ([Chlorella] fusca)	inhibition [10]	GI50 (HepG2 [11])	LC50 (HepG2 [11])	also measured
C/C(=C/C(=O)C/C(C)=C/Cc1cc(O)cc(C)c1O)CC/C=C(\C)Cc1cc(C)co1	11%	0.9 µg/mL (≈ 2.13 µM)	4.6 µg/mL (≈ 10.9 µM)	2 µg/mL (≈ 4.73 µM)	38.9%	56.7%	5.9%	25.2%	0.79 mmol/L	inactive	inactive	0.9 µg/mL (≈ 2.13 µM)	3.6 µg/mL (≈ 8.52 µM)	1.7 µg/mL (≈ 4.02 µM)	inactive	95.8%	inactive	74.6%	1.7 µg/mL (≈ 4.02 µM)	> 10 µg/mL	TGI (HepG2 [11]): 5 µg/mL (≈ 11.8 µM); Activity (Mycotypha microspora): inactive; Activity [12]: 95.7%; inhibition [13]: 16.4%; Activity [14]: 0.28 mmol/L; Activity (Microbotryum violaceum): inactive; inhibition [15]: 66.6%; Activity [16]: 22.1%
C/C(=C/CC/C(C)=C/CC/C(C)=C/C(=O)C/C(C)=C/Cc1cc(O)cc(C)c1O)CO	12.3%	2.3 µg/mL (≈ 5.39 µM)	> 10 µg/mL	7.4 µg/mL (≈ 17.3 µM)	32.1%	64.8%	8%	14.8%	0.59 mmol/L	inactive	inactive	2.2 µg/mL (≈ 5.16 µM)	> 10 µg/mL	5.1 µg/mL (≈ 12 µM)	inactive	96.4%	inactive	73.7%	7.1 µg/mL (≈ 16.6 µM)	> 10 µg/mL	Activity [17]: inactive; inhibition of growth at 10 µg/mL (HepG2 [18]): 86%; TGI (HepG2 [11]): > 10 µg/mL; Activity (Mycotypha microspora): inactive; Activity [12]: 96.1%; inhibition [13]: 10.6%; Activity [14]: 0.09 mmol/L; Activity (Microbotryum violaceum): inactive; inhibition [15]: 67.2%; Activity [16]: 25.1%
C/C(=C/CC/C(C)=C/CC/C(C)=C\C(=O)C/C(C)=C/Cc1cc(O)cc(C)c1O)CO	15.2%	1.8 µg/mL (≈ 4.22 µM)	> 10 µg/mL	6 µg/mL (≈ 14.1 µM)	31.5%	80.1%	9.1%	18.3%	0.51 mmol/L	inactive	inactive	1.8 µg/mL (≈ 4.22 µM)	> 10 µg/mL	4 µg/mL (≈ 9.38 µM)	inactive	96.7%	inactive	73.4%	6.8 µg/mL (≈ 15.9 µM)	> 10 µg/mL	Activity [17]: inactive; inhibition of growth at 10 µg/mL (HepG2 [18]): 87%; TGI (HepG2 [11]): > 10 µg/mL; Activity (Mycotypha microspora): inactive; Activity [12]: 96%; inhibition [13]: 12%; Activity [14]: 0.09 mmol/L; Activity (Microbotryum violaceum): inactive; inhibition [15]: 69.8%; Activity [16]: 31.2%
C/C(=C\C(=O)C/C(C)=C/Cc1cc(O)cc(C)c1O)CC/C=C(\C)Cc1cc(C)co1	12.5%	0.3 µg/mL (≈ 0.71 µM)	3.4 µg/mL (≈ 8.05 µM)	0.6 µg/mL (≈ 1.42 µM)	41.2%	65.4%	8%	25.8%	1.06 mmol/L	inactive	inactive	1.3 µg/mL (≈ 3.08 µM)	3.7 µg/mL (≈ 8.76 µM)	2.1 µg/mL (≈ 4.97 µM)	inactive	95.4%	inactive	74.9%	1.8 µg/mL (≈ 4.26 µM)	> 10 µg/mL	TGI (HepG2 [11]): 4 µg/mL (≈ 9.47 µM); Activity (Mycotypha microspora): inactive; Activity [12]: 95.2%; inhibition [13]: 15.1%; Activity [14]: 0.08 mmol/L; Activity (Microbotryum violaceum): inactive; inhibition [15]: 69.3%; Activity [16]: 24.9%
